# SENP1 inh: inhibitors of human SENP1 SUMO protease catalytic domain; Q9P0U3; recombinant SENP1 catalytic domain, CyPet-SUMO1-YPet FRET cleavage; inhibition, % at 10 µM; actives 0.21% (n = 360,000); AID 624204;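 active means inhibition at least 30% at 10 µM, raw YFP signal under a set limit, fluorescence ratio 0.5 to 1.5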
# Target sequence (Q9P0U3 419-644 limits assumed): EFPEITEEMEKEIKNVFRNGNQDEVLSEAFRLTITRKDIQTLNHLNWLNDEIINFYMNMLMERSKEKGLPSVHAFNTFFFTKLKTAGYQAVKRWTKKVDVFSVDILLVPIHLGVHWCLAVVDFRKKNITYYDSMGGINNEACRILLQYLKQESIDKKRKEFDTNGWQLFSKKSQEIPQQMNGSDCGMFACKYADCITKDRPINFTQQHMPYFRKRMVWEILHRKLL
#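 Controls: no-enzyme wells low, DMSO-plus-enzyme wells high control. Test system: human recombinant His6-tagged SENP1 catalytic domain enzyme. Reagent: SFCypet-SUMO1-SFYpet FRET protein substrate, 25 nM final. Doses: one dose per compound, 10 µM, 0.5% DMSO. Detection: FRET, CFP and YFP emission. Timing: 50 min reaction at room temperature.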
# SENP8 block-1: SENP8 protease inhibition; Q96LD8; purified SENP8, Z-RLRGG-aminoluciferin cleavage, luminescence; inhibition, % at 10 µM; actives 1.2% (n = 330,000); in the data active means inhibition above about 50%
# UCH37 inh: inhibitors of human deubiquitinating enzyme UCH37. actives 0.33% (n = 330,000). inhibition, % (test concentration not listed). Q9Y5K5. purified proteasome/UCH37, Ub-AMC cleavage fluorescence;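 active means mean inhibition over replicate wells above about 20%, limit read from the data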
# Target sequence (Q9Y5K5 whole entry, looked up): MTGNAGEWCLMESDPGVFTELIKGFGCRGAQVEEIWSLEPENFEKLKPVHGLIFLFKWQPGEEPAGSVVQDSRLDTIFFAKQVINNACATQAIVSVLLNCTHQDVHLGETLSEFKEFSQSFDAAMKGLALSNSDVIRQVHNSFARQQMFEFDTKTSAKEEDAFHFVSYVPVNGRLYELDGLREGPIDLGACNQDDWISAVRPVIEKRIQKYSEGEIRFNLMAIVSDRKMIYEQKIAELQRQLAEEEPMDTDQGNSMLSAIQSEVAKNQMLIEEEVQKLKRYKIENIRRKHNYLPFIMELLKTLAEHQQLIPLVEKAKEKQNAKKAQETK
#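 Material: Human UCH37 enzyme supplied as purified proteasome complex | Schedule: 30 min compound-proteasome preincubation then 25 min substrate reaction, room temperature | Detection: AMC fluorescence from Ub-AMC cleavage, excitation 355 nm, emission 460 nm | Benchmarks: Wells without proteasome as full block, compound-free enzyme plus substrate as uninhibited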
# SENP6 inh: blocks the human protease SENP6; Q9GZR1; Recombinant SENP6 catalytic domain, aminoluciferin luminescence; inhibition, % at 10 µM; actives 1.8% (n = 330,000);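 active means inhibition above about 50% at the single tested dose, limit read from the data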
# SENP7 inh: blocks the human protease SENP7. Q9BQF6. recombinant SENP7, Z-RLRGG-aminoluciferin luminescence, 40 min. inhibition, % at 5 µM. actives 1.5% (n = 330,000). AID 434973;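 active means inhibition above about 50% at the single test dose, limit read from the data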
# SENP8 block-2: SENP8 (human) protease inhibition. Q96LD8. recombinant SENP8, Nedd8 substrate fluorescence. inhibition, % at 20 µM. actives 0.64% (n = 360,000); in the data active means inhibition mostly above about 40%, no sharp cut-off; inactive means mostly below about 27%
# Hits are given with their value; - = inactive; . = no result given. Shown are actives, neighbours in structure and some others; about 2.6% of the full set was active somewhere.
SMILES,SENP1 inh,SENP8 block-1,UCH37 inh,SENP6 inh,SENP7 inh,SENP8 block-2
CC(C)Cc1csc(NC(=O)c2ccc(F)cc2)c1C(=O)O,-,84,-,89,-,-
CCCCCCC(=NO)c1ccccn1,.,.,-,.,.,.
CCOC(=O)CC1C(=O)NCCN1c1nc2ccc(C)cn2c(=O)c1/C=C1\SC(=S)N(CC(C)C)C1=O (centres undefined),-,-,-,-,-,47.9
Nc1cccc(C(=O)OCC(=O)Nc2cccc3c2C(=O)c2ccccc2C3=O)c1,32.6,-,-,-,-,-
O=C(O)c1cccc(-c2ccc(C=Nn3cnc4sc5c(c4c3=O)CCCC5)o2)c1,.,.,-,.,.,.
CN(C)c1ccc(/C=C/c2nc3ccccc3s2)cc1,-,97.0,-,98.6,98.8,-
COc1ccc(-c2noc(-c3ccc(Br)o3)n2)cc1,-,-,-,-,-,-
CCNC(=S)N/N=C1\C(=O)c2cccc3cccc1c23,-,-,-,-,-,43.9
CCCSC1=N/C(=C\c2ccc([N+](=O)[O-])o2)C(=O)S1,-,.,-,.,.,-
Cc1ccc(C=NNC(=O)c2n[nH]c3c2CCCC3)cc1,.,.,-,.,.,.
CN1/C(=C/C=C/c2n(C)c3cc([N+](=O)[O-])c([N+](=O)[O-])cc3[n+]2C)C(C)(C)c2ccccc21,-,.,.,.,.,60
O=C(Cc1ccc(F)cc1)N1CCC(CC2CC(c3cccc(Br)c3)=NO2)(C(=O)NCC2CCCCC2)CC1 (centres undefined),-,-,-,-,-,-
CCN(CC)CCC(=O)Nc1cccc2c1C(=O)c1ccccc1C2=O,61.8,-,.,-,-,-
Cn1c(=O)c2c(nc(CN3CCc4ccccc4C3)n2Cc2cccc(Cl)c2)n(C)c1=O,-,-,23.1,-,-,-
c1coc(-c2nnc(-c3cccs3)o2)c1,-,-,-,-,-,-
CCC(C)(C)C1CCc2[nH]nc(C(=O)N/N=C(\C)c3ccco3)c2C1 (centres undefined),-,-,.,58,-,-
Cc1cc[n+](-c2[nH]c(=O)sc2C=NNC([S-])=Nc2ccccc2)cc1,.,.,23,.,.,.
O=C(O)c1ccccc1C(=O)Nc1cc(-c2ccccc2)[nH]n1,-,-,-,-,-,-
Cn1nc(C(F)(F)F)c(C=NOC(=O)c2ccccc2)c1SCc1ccccc1Cl,.,.,-,.,.,.
CCOC(=O)CC1C(=O)NCCN1c1nc2ccc(C)cn2c(=O)c1/C=C1\SC(=S)N(C(C)CC)C1=O (centres undefined),.,-,.,-,-,.
CC(CC(=O)Nc1ccc(Br)cc1)=NNC(=O)Cc1csc(N)n1,.,.,-,.,.,.
COc1cccc(NC(=S)Nc2cccc3ccccc23)c1,-,88,-,89,-,-
COc1ccc(C=Nn2c(N)c(S(=O)(=O)c3cccs3)c3nc4ccccc4nc32)cc1OC,.,.,-,.,.,.
COc1cccc(C=NNc2ccc(S(=O)(=O)Nc3ccccc3C(=O)O)cc2[N+](=O)[O-])c1O,.,.,-,.,.,.
CN(C)CCN1C(=O)c2cccc3cc([N+](=O)[O-])cc(c23)C1=O,60.1,.,.,.,.,-
SMILES,SENP1 inh,SENP8 block-1,UCH37 inh,SENP6 inh,SENP7 inh,SENP8 block-2
O=C(Cc1ccc(F)cc1)N1CCC(CC2CC(c3ccc(Cl)cc3)=NO2)(C(=O)NCC2CCCCC2)CC1 (centres undefined),-,-,39,-,-,-
O=c1[nH]c(S)c(/C=C2\C=Nc3ccccc32)s1,-,-,-,-,-,52
Cc1ccsc1/C=N\NC(=O)c1n[nH]c2c1CCC2,-,85,.,92,93,-
Fc1ccc(-c2nc(-c3cccs3)no2)cc1,-,86,-,95,94,-
CCOc1cc(C=NNC(=O)c2c(-c3ccccc3)noc2C)ccc1O,.,.,-,.,.,.
CC(=NNc1nc(-c2ccc(C)cc2C)cs1)c1cc2ccccc2oc1=O,.,.,-,.,.,.
CNC(=S)NN=Cc1ccc(-c2ccc(Cl)c([N+](=O)[O-])c2)o1,.,.,-,.,.,.
COc1ccccc1C(=O)ON=C(C)c1ccc(N2C(=O)C3CCCCC3C2=O)cc1 (centres undefined),.,.,-,.,.,.
O=C(N/N=C1/C(=O)c2cccc3cccc1c23)c1ccc(Cl)cc1,-,-,.,-,-,48.1
Nc1cccc(C(=O)OCC(=O)c2ccccc2)c1,-,54.6,-,67.6,70.2,-
Cc1cc(C)c[n+](-c2[nH]c(=O)sc2/C=N/NC([S-])=Nc2ccccc2)c1,33,-,.,-,-,-
CCOc1ccc(OCC)c(NC(=O)C2CCN(c3nn4c(=O)cc(C)nc4s3)CC2)c1,-,-,23.2,-,-,-
O=C(NN=Cc1ccc(-c2ccc(S(=O)(=O)Nc3ncccn3)cc2)o1)c1cc2ccccc2cc1O,.,.,-,.,.,.
Cc1ccc(NC(=O)c2cc3c(s2)CCCC3)cc1,-,-,-,-,-,-
CCn1c(SCC(=O)NN=C/C(C)=C/c2ccco2)nnc1-c1ccccc1,.,.,-,.,.,.
O=[N+]([O-])c1ccc(N2CCCCC2)s1,-,-,20,-,-,-
CC(C)=CCC/C(C)=C/COc1ccc2ccc(=O)oc2c1,-,-,-,-,-,-
CC(C)c1ccccc1NC(=O)COC(=O)Cc1c[nH]c2ccccc12,-,-,-,-,-,-
O=C(N/N=C/c1sc(=O)n(-c2ccccc2)c1Cl)c1ccccc1,-,55.6,.,83.3,75.6,-
COc1ccc2c(c1)c(C(=O)NN=Cc1ccccc1Cl)c(C)n2C,.,.,-,.,.,.
COC(=O)c1cccc(NC(=O)c2ccc3c(c2)C(=O)N(CC2CCCO2)C3=O)c1 (centres undefined),-,-,-,-,-,-
O=C1C(=Cc2ccccc2Cl)CCc2ccccc21,-,.,.,.,.,-
O=C(O)CSc1nc2ccccc2o1,-,-,-,-,-,-
O=C(CS(=O)c1ccc(C(F)(F)F)cc1[N+](=O)[O-])Oc1ccccc1 (centres undefined),-,-,-,-,-,-
Cc1ccc(S(=O)(=O)N(C)C)cc1NC(=S)Nc1cccc2ccccc12,-,84,.,90,56,-
COc1cc(SC)ccc1C(=O)Nc1c(C)cccc1C,-,-,-,-,-,-
CN(C)c1ccc(CNc2nc3ccccc3s2)cc1,.,53.6,.,81.7,95.2,.
Cc1ccc(-c2cc(C(=O)NN=Cc3ccc([N+](=O)[O-])o3)c3ccccc3n2)o1,.,.,-,.,.,.
